Legend:
Type in all cases: functional
[1] = system: MDA-MB-468; assay: Growth inhibition of human MDA-MB-468 cells at 1 nM after 96 hrs by MTT assay; parameters: scale not given: the % may be the effect or the level left
[2] = system: MCF7; assay: Growth inhibition of human MCF7 cells at 1 nM after 96 hrs by MTT assay; parameters: scale not given: the % may be the effect or the level left
[3] = system: SK-MEL-28; assay: Growth inhibition of human SK-MEL-28 cells at 1 nM after 96 hrs by MTT assay; parameters: scale not given: the % may be the effect or the level left
[4] = system: SF-295; assay: Growth inhibition of human SF295 cells at 1 nM after 96 hrs by MTT assay; parameters: scale not given: the % may be the effect or the level left
[5] = system: KM12; assay: Growth inhibition of human KM12 cells at 1 nM after 96 hrs by MTT assay; parameters: scale not given: the % may be the effect or the level left
[6] = system: T47D; assay: Growth inhibition of human T47D cells at 10 uM after 96 hrs by MTT assay; parameters: scale not given: the % may be the effect or the level left
[7] = system: SN12C; assay: Growth inhibition of human SN12C cells at 10 uM after 96 hrs by MTT assay; parameters: scale not given: the % may be the effect or the level left
[8] = system: ACHN; assay: Growth inhibition of human ACHN cells at 10 uM after 96 hrs by MTT assay; parameters: scale not given: the % may be the effect or the level left
[9] = system: A498; assay: Growth inhibition of human A498 cells at 10 uM after 96 hrs by MTT assay; parameters: scale not given: the % may be the effect or the level left
[10] = system: OVCAR-8; assay: Growth inhibition of human OVCAR8 cells at 10 uM after 96 hrs by MTT assay; parameters: scale not given: the % may be the effect or the level left
[11] = system: SK-MEL-28; assay: Growth inhibition of human SK-MEL-28 cells at 10 uM after 96 hrs by MTT assay; parameters: scale not given: the % may be the effect or the level left
[12] = system: Malme-3M; assay: Growth inhibition of human MALME-3M cells at 10 uM after 96 hrs by MTT assay; parameters: scale not given: the % may be the effect or the level left
[13] = system: HCT-15; assay: Growth inhibition of human HCT15 cells at 10 uM after 96 hrs by MTT assay; parameters: scale not given: the % may be the effect or the level left
[14] = system: HCC 2998; assay: Growth inhibition of human HCC2998 cells at 10 uM after 96 hrs by MTT assay; parameters: scale not given: the % may be the effect or the level left
[15] = system: MOLT-4; assay: Growth inhibition of human MOLT4 cells at 10 uM after 96 hrs by MTT assay; parameters: scale not given: the % may be the effect or the level left
[16] = system: KM12; assay: Growth inhibition of human KM12 cells after 96 hrs by MTT assay; settings: KM12, 96 h
Summary of the method: (§1)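 Run in the NCI 60 human tumour cell line panel as a five-dose assay. GI50 and LC50 were reported for each cell line.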

[17] = system: SF-268; assay: Growth inhibition of human SF268 cells after 96 hrs by MTT assay; settings: SF-268, 96 h
Summary of the method: (§2)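 Tested in the NCI 60-cell-line panel in five-dose format; GI50 and LC50 values reported for each cell line.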

[18] = system: LOX IMVI; assay: Growth inhibition of human LOXIMVI cells after 96 hrs by MTT assay; summary of the method: as §1
[19] = system: SK-MEL-5; assay: Growth inhibition of human SK-MEL-5 cells after 96 hrs by MTT assay; settings: SK-MEL-5, 96 h; summary of the method: as §2
[20] = system: T47D; assay: Growth inhibition of human T47D cells after 96 hrs by MTT assay; summary of the method: as §2
[21] = system: NCI-H522; assay: Growth inhibition of human NCI-H522 cells after 96 hrs by MTT assay; settings: NCI-H522, 96 h; summary of the method: as §1
[22] = system: NCI-H226; assay: Growth inhibition of human NCI-H226 cells after 96 hrs by MTT assay; settings: NCI-H226, 96 h; summary of the method: as §1
[23] = system: ACHN; assay: Growth inhibition of human ACHN cells at 1 uM after 96 hrs by MTT assay; parameters: scale not given: the % may be the effect or the level left
[24] = system: SK-OV-3; assay: Growth inhibition of human SKOV3 cells at 1 uM after 96 hrs by MTT assay; parameters: scale not given: the % may be the effect or the level left
[25] = system: BT-549; assay: Growth inhibition of human BT549 cells at 100 nM after 96 hrs by MTT assay; parameters: scale not given: the % may be the effect or the level left
[26] = system: UO-31; assay: Growth inhibition of human UO31 cells at 100 nM after 96 hrs by MTT assay; parameters: scale not given: the % may be the effect or the level left
[27] = system: SK-OV-3; assay: Growth inhibition of human SKOV3 cells at 100 nM after 96 hrs by MTT assay; parameters: scale not given: the % may be the effect or the level left
[28] = system: HCT-15; assay: Growth inhibition of human HCT15 cells at 100 nM after 96 hrs by MTT assay; parameters: scale not given: the % may be the effect or the level left
[29] = system: HOP-92; assay: Growth inhibition of human HOP92 cells at 100 nM after 96 hrs by MTT assay; parameters: scale not given: the % may be the effect or the level left
[30] = system: HL-60(TB); assay: Growth inhibition of human HL-60(TB) cells at 100 nM after 96 hrs by MTT assay; parameters: scale not given: the % may be the effect or the level left
[31] = system: MDA-MB-231; assay: Growth inhibition of human MDA-MB-231 cells at 10 nM after 96 hrs by MTT assay; parameters: scale not given: the % may be the effect or the level left
[32] = system: IGROV-1; assay: Growth inhibition of human IGROV1 cells at 10 nM after 96 hrs by MTT assay; parameters: scale not given: the % may be the effect or the level left
[33] = system: MDA-MB-435; assay: Growth inhibition of human MDA-MB-435 cells at 10 nM after 96 hrs by MTT assay; parameters: scale not given: the % may be the effect or the level left
[34] = system: SW-620; assay: Growth inhibition of human SW620 cells at 10 nM after 96 hrs by MTT assay; parameters: scale not given: the % may be the effect or the level left
[35] = system: HCT-15; assay: Growth inhibition of human HCT15 cells at 10 nM after 96 hrs by MTT assay; parameters: scale not given: the % may be the effect or the level left
[36] = system: HCC 2998; assay: Growth inhibition of human HCC2998 cells at 10 nM after 96 hrs by MTT assay; parameters: scale not given: the % may be the effect or the level left
[37] = system: SK-MEL-2; assay: Growth inhibition of human SK-MEL-2 cells at 1 uM after 96 hrs by MTT assay; parameters: scale not given: the % may be the effect or the level left
[38] = system: SNB-75; assay: Growth inhibition of human SNB75 cells at 1 uM after 96 hrs by MTT assay; parameters: scale not given: the % may be the effect or the level left
[39] = system: HCC 2998; assay: Growth inhibition of human HCC2998 cells at 1 uM after 96 hrs by MTT assay; parameters: scale not given: the % may be the effect or the level left
[40] = system: NCI-H460; assay: Growth inhibition of human NCI-H460 cells at 1 uM after 96 hrs by MTT assay; parameters: scale not given: the % may be the effect or the level left
[41] = system: SR; assay: Growth inhibition of human SR cells at 1 uM after 96 hrs by MTT assay; parameters: scale not given: the % may be the effect or the level left
[42] = read-out: Log10GI50 (converted)
[43] = read-out: Log10LC50 (converted)
[44] = read-out: LC50 (the source's name)

## C=C(C)[C@H]1CC=C(C)C2=CO[C@@H](c3ccccc3F)[C@@H]21
[1]
  Activity: 93%
[2]
  Activity: 93%
[3]
  Activity: 98%
[4]
  Activity: 96%
[5]
  Activity: 95%
[6]
  Activity: 56.11%
[7]
  Activity: 100.7%
[8]
  Activity: 93.56%
[9]
  Activity: 104.48%
[10]
  Activity: 94.8%
[11]
  Activity: 110.2%
[12]
  Activity: 101.14%
[13]
  Activity: 103.41%
[14]
  Activity: 115.46%
[15]
  Activity: 74.3%
[16]; read-out: GI50
  GI50: 4.02 µM
[16]; read-out: LC50
  LC50: 40.4 µM
[16]; [42]
  GI50: 3.98 µM
[16]; [43]
  LC50: 40.7 µM
[16]; read-out: Log10TGI (converted)
  TGI: 15.8 µM
[16]; read-out: TGI
  TGI: 15.7 µM
[17]; read-out: GI50
  GI50: 6.95 µM
[17]; [44]
  CC50: 62.9 µM
[17]; [42]
  GI50: 6.92 µM
[17]; [43]
  CC50: 63.1 µM
[17]; read-out: Log10TGI (converted)
  TGI: 23.4 µM
[17]; read-out: TGI
  TGI: 23.4 µM
[18]; read-out: GI50
  GI50: 4.3 µM
[18]; [44]
  CC50: 55.4 µM
[18]; [42]
  GI50: 4.27 µM
[18]; [43]
  CC50: 55 µM
[18]; read-out: Log10TGI (converted)
  TGI: 20 µM
[18]; read-out: TGI
  TGI: 19.8 µM
[19]; read-out: GI50
  GI50: 2.48 µM
[19]; [44]
  CC50: 38.6 µM
[19]; [42]
  GI50: 2.51 µM
[19]; [43]
  CC50: 38.9 µM
[19]; read-out: Log10TGI (converted)
  TGI: 14.8 µM
[19]; read-out: TGI
  TGI: 14.9 µM
[20]; read-out: GI50
  GI50: 2.24 µM
[20]; [44]
  CC50: > 100 µM
[20]; [42]
  GI50: 2.24 µM
[20]; [43]
  CC50: > 100 µM
[20]; read-out: Log10TGI (converted)
  TGI: 11 µM
[20]; read-out: TGI
  TGI: 11.1 µM
[21]; read-out: GI50
  GI50: 3.13 µM
[21]; [44]
  CC50: 45.5 µM
[21]; [42]
  GI50: 3.16 µM
[21]; [43]
  CC50: 45.7 µM
[21]; read-out: Log10TGI (converted)
  TGI: 17.4 µM
[21]; read-out: TGI
  TGI: 17.4 µM
[22]; read-out: GI50
  GI50: 3.82 µM
[22]; [44]
  CC50: 50.6 µM
[22]; [42]
  GI50: 3.8 µM
[22]; [43]
  CC50: 50.1 µM
[22]; read-out: Log10TGI (converted)
  TGI: 19.1 µM
[22]; read-out: TGI
  TGI: 18.9 µM
[23]
  Activity: 39%
[24]
  Activity: 59%
[25]
  Activity: 67%
[26]
  Activity: 81%
[27]
  Activity: 98%
[28]
  Activity: 84%
[29]
  Activity: 43%
[30]
  Activity: 92%
[31]
  Activity: 89%
[32]
  Activity: 85%
[33]
  Activity: 83%
[34]
  Activity: 97%
[35]
  Activity: 95%
[36]
  Activity: 89%
[37]
  Activity: 31%
[38]
  Activity: 35%
[39]
  Activity: 39%
[40]
  Activity: 31%
[41]
  Activity: -36%
